ChEMBL document CHEMBL1129477, “Structure-activity relationships of the quinolone antibacterials against mycobacteria: effect of structural changes at N-1 and C-7” (J Med Chem, 1996)
Converted amounts (≈) assume the structure as drawn.

What was measured:
Type in all cases: functional
Escherichia coli = assay: Anti-bacterial activity was tested against Gram-negative EC-1 bacterium
How it was run: (§1)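 Standard microtitration MIC determination (µg/mL) against four representative Gram-negative and Gram-positive bacterial strains.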

[1] = test system: Mycolicibacterium fortuitum; assay: Anti-bacterial activity tested against Mycobacterium fortuitum (ATCG 6841)
[2] = test system: Mycolicibacterium smegmatis; assay: Anti-bacterial activity tested against Mycobacterium smegmatis (ATCG 19420)
Pseudomonas aeruginosa = assay: Anti-bacterial activity tested against Gram-negative PA-7 bacterium; how it was run: as §1
Staphylococcus aureus = assay: Anti-bacterial activity was tested against Gram-positive SA-13 bacterium; how it was run: as §1
Streptococcus pyogenes = assay: Anti-bacterial activity tested against Gram-positive SP1-1 bacterium; how it was run: as §1

Row | SMILES | MIC (Escherichia coli) [µg/mL] | MIC [1] [µg/mL] | MIC [2] [µg/mL] | MIC (Pseudomonas aeruginosa) [µg/mL] | MIC (Staphylococcus aureus) [µg/mL] | MIC (Streptococcus pyogenes) [µg/mL]
1 | CCNCC1CCN(c2cc3c(cc2F)c(=O)c(C(=O)O)cn3C2CC2)C1 (stereo unspecified) | 0.1 (≈ 0.268 µM) | 0.5 (≈ 1.34 µM) | 0.5 (≈ 1.34 µM) | 1.6 (≈ 4.28 µM) | 0.8 (≈ 2.14 µM) | 0.8 (≈ 2.14 µM)
2 | CN1CCN(c2cc3c(cc2F)c(=O)c(C(=O)O)cn3-c2ccc(F)cc2F)CC1 | 0.2 (≈ 0.479 µM) | 0.25 (≈ 0.599 µM) | 0.5 (≈ 1.2 µM) | 0.8 (≈ 1.92 µM) | 0.2 (≈ 0.479 µM) | 1.6 (≈ 3.83 µM)
3 | CCN1CCN(c2cc3c(cc2F)c(=O)c(C(=O)O)cn3C2CCC2)CC1 | 0.8 (≈ 2.14 µM) | 0.5 (≈ 1.34 µM) | 2 (≈ 5.36 µM) | > 3.1 | 3.1 (≈ 8.3 µM) | > 3.1
4 | NC1CCN(c2cc3c(cc2F)c(=O)c(C(=O)O)cn3-c2ccc(F)cc2F)C1 (stereo unspecified) | 0.03 (≈ 0.0744 µM) | 0.13 (≈ 0.322 µM) | 0.13 (≈ 0.322 µM) | 0.2 (≈ 0.496 µM) | 0.05 (≈ 0.124 µM) | 0.1 (≈ 0.248 µM)
5 | CCCCN1CCN(c2cc3c(cc2F)c(=O)c(C(=O)O)cn3-c2ccc(F)cc2F)CC1 | 0.8 (≈ 1.74 µM) | 1 (≈ 2.18 µM) | 2 (≈ 4.35 µM) | 3.1 (≈ 6.75 µM) | 0.4 (≈ 0.871 µM) | 3.1 (≈ 6.75 µM)
6 | CC(C)CN1CCN(c2cc3c(cc2F)c(=O)c(C(=O)O)cn3-c2ccc(F)cc2F)CC1 | 3.1 (≈ 6.75 µM) | 2 (≈ 4.35 µM) | 4 (≈ 8.71 µM) | > 3.1 | 0.8 (≈ 1.74 µM) | > 3.1
7 | O=C(O)c1cn(C2CC2)c2cc(N3CCNCC3)c(F)cc2c1=O [CIPROFLOXACIN] |  | 0.06 (≈ 0.181 µM) | 0.25 (≈ 0.754 µM) | 0.2 (≈ 0.604 µM) |  | 0.4 (≈ 1.21 µM)
8 | CN1CCN(c2cc3c(cc2F)c(=O)c(C(=O)O)cn3C2CC2)CC1 | 0.05 (≈ 0.145 µM) | 0.06 (≈ 0.174 µM) | 0.25 (≈ 0.724 µM) | 0.4 (≈ 1.16 µM) | 0.2 (≈ 0.579 µM) | 1.6 (≈ 4.63 µM)
9 | O=C(O)c1cn(-c2ccc(F)cc2F)c2cc(N3CCNCC3)c(F)cc2c1=O | 0.1 (≈ 0.248 µM) | 0.25 (≈ 0.62 µM) | 0.5 (≈ 1.24 µM) | 0.2 (≈ 0.496 µM) | 0.4 (≈ 0.992 µM) | 0.4 (≈ 0.992 µM)
10 | CNCC1CCN(c2cc3c(cc2F)c(=O)c(C(=O)O)cn3-c2ccc(F)cc2F)C1 (stereo unspecified) | 0.2 (≈ 0.464 µM) | 0.13 (≈ 0.301 µM) | 0.25 (≈ 0.579 µM) | 0.8 (≈ 1.85 µM) | 0.1 (≈ 0.232 µM) | 0.1 (≈ 0.232 µM)
11 | CCCCN1CCN(c2cc3c(cc2F)c(=O)c(C(=O)O)cn3C2CC2)CC1 | 0.1 (≈ 0.258 µM) | 1 (≈ 2.58 µM) | 0.5 (≈ 1.29 µM) | 1.6 (≈ 4.13 µM) | 0.4 (≈ 1.03 µM) | > 3.1
12 | CCN1CCN(c2cc3c(cc2F)c(=O)c(C(=O)O)cn3-c2ccc(F)cc2F)CC1 | 0.4 (≈ 0.927 µM) | 0.5 (≈ 1.16 µM) | 1 (≈ 2.32 µM) | 1.6 (≈ 3.71 µM) | 0.2 (≈ 0.464 µM) | 0.8 (≈ 1.85 µM)

The next lines start with the values.

Row | MIC (Escherichia coli) [µg/mL] | MIC [1] [µg/mL] | MIC [2] [µg/mL] | MIC (Pseudomonas aeruginosa) [µg/mL] | MIC (Staphylococcus aureus) [µg/mL] | MIC (Streptococcus pyogenes) [µg/mL] | SMILES
13 | 0.4 (≈ 1.16 µM) | 1 (≈ 2.9 µM) | 1 (≈ 2.9 µM) | 1.6 (≈ 4.63 µM) | 3.1 (≈ 8.98 µM) | 1.6 (≈ 4.63 µM) | NC1CCN(c2cc3c(cc2F)c(=O)c(C(=O)O)cn3C2CCC2)C1 (stereo unspecified)
14 | 0.05 (≈ 0.151 µM) | < 0.03 | 0.25 (≈ 0.754 µM) | 0.2 (≈ 0.604 µM) | 0.4 (≈ 1.21 µM) | 0.8 (≈ 2.41 µM) | NC1CCN(c2cc3c(cc2F)c(=O)c(C(=O)O)cn3C2CC2)C1 (stereo unspecified)
15 | 0.4 (≈ 1.25 µM) | 1 (≈ 3.13 µM) | 4 (≈ 12.5 µM) | 0.8 (≈ 2.51 µM) | 1.6 (≈ 5.01 µM) | 0.8 (≈ 2.51 µM) | CCn1cc(C(=O)O)c(=O)c2cc(F)c(N3CCC(N)C3)cc21 (stereo unspecified)
16 | 1.6 (≈ 4.43 µM) | 0.5 (≈ 1.38 µM) | 2 (≈ 5.53 µM) | > 3.1 | 3.1 (≈ 8.58 µM) | > 3.1 | CC1CN(c2cc3c(cc2F)c(=O)c(C(=O)O)cn3C(C)C)CC(C)N1 (stereo unspecified)
17 | 0.1 (≈ 0.277 µM) | 0.03 (≈ 0.083 µM) | 0.06 (≈ 0.166 µM) | 0.8 (≈ 2.21 µM) | 0.4 (≈ 1.11 µM) | > 3.1 | CC1CN(c2cc3c(cc2F)c(=O)c(C(=O)O)cn3C(C)(C)C)CCN1 (stereo unspecified)
18 | 0.8 (≈ 2.4 µM) | 1 (≈ 3 µM) | 2 (≈ 6 µM) | 1.6 (≈ 4.8 µM) | 3.1 (≈ 9.3 µM) | > 3.1 | CC(C)n1cc(C(=O)O)c(=O)c2cc(F)c(N3CCC(N)C3)cc21 (stereo unspecified)
19 | 0.2 (≈ 0.533 µM) | 0.13 (≈ 0.346 µM) | 0.13 (≈ 0.346 µM) | 1.6 (≈ 4.26 µM) | 0.2 (≈ 0.533 µM) | > 3.1 | CCN1CCN(c2cc3c(cc2F)c(=O)c(C(=O)O)cn3C(C)(C)C)CC1
20 | 0.8 (≈ 2.3 µM) | 0.5 (≈ 1.44 µM) | 2 (≈ 5.76 µM) | 3.1 (≈ 8.92 µM) | 3.1 (≈ 8.92 µM) | > 3.1 | CC1CN(c2cc3c(cc2F)c(=O)c(C(=O)O)cn3C(C)C)CCN1 (stereo unspecified)
21 | 0.2 (≈ 0.533 µM) | 0.06 (≈ 0.16 µM) | 0.06 (≈ 0.16 µM) | 1.6 (≈ 4.26 µM) | 0.4 (≈ 1.07 µM) | > 3.1 | CC1CN(c2cc3c(cc2F)c(=O)c(C(=O)O)cn3C(C)(C)C)CC(C)N1 (stereo unspecified)
22 | 0.4 (≈ 1.07 µM) | 0.13 (≈ 0.348 µM) | 0.5 (≈ 1.34 µM) | 3.1 (≈ 8.3 µM) | 3.1 (≈ 8.3 µM) | > 3.1 | CC1CN(c2cc3c(cc2F)c(=O)c(C(=O)O)cn3C2CCC2)CC(C)N1 (stereo unspecified)
23 | 0.2 (≈ 0.576 µM) | 0.06 (≈ 0.173 µM) | 0.13 (≈ 0.374 µM) | 0.4 (≈ 1.15 µM) | 0.4 (≈ 1.15 µM) | 0.4 (≈ 1.15 µM) | CC(C)(C)n1cc(C(=O)O)c(=O)c2cc(F)c(N3CCC(N)C3)cc21 (stereo unspecified)
